PolyA inhibitor: inhibitors of polyadenylation in S. cerevisiae | S. cerevisiae SKY197-pL101 polyadenylation reporter, beta-gal luminescence; efflux-impaired pdr1/pdr3 knockout yeast; score 100 = 6 SD above DMSO | AID 1875 | activity score, % at 12 µM | 300,000 compounds, 0.02% hits;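 active = lowest replicate activity score at least 50, where 100 means six control SD above control mean; inconclusive = lowest score under 50 but half or more replicates reach 50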;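 also: yeast exposed to compound for 9 h at 30 °C; higher score means more reporter readthrough which indicates perturbed polyadenylation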
Arr AP2 block: inhibitors of human beta-arrestin and AP2 interaction | 340,000 compounds, 0.31% hits | AID 504490 | inhibition, % at 10 µM | FITC-arrestin peptide / GST-AP2 beads, flow cytometry; AP2 beta2 appendage carries R879A mutation;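 active = inhibition above a set limit, near 3 SD of compounds lacking own fluorescence, cut at about 54% in these data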
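Material – GST-tagged AP2 beta2-adaptin appendage (R879A) on 4 µm glutathione beads · Probe or stimulus – fluorescein-tagged arrestin peptide at 50 nM final · Timing – 12 min plus 1 h, RT · Detection – bead flow cytometry, FITC channel · Read-out basis – inhibition as reduced fluorescein signal on beads, percent · Medium – PBS plus Tween 20 (0.05%) and BSA (0.1%)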
DSG3 Ab inh: human desmoglein-3 autoantibody binding inhibition | AID 588358 | DSG3-coupled beads, scFv-anti-DSG3-GFP binding, flow cytometry; hits give low values | binding (percent of control), % at 10 µM | 310,000 compounds, 0.48% hits;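 active = binding more than 3 SD below its plate's average and above zero; inconclusive = below that plate limit but binding exactly zero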;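 also: hits lower antibody fragment binding to DSG3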
Target sequence (P32926 whole entry, looked up, the tested form may be a part): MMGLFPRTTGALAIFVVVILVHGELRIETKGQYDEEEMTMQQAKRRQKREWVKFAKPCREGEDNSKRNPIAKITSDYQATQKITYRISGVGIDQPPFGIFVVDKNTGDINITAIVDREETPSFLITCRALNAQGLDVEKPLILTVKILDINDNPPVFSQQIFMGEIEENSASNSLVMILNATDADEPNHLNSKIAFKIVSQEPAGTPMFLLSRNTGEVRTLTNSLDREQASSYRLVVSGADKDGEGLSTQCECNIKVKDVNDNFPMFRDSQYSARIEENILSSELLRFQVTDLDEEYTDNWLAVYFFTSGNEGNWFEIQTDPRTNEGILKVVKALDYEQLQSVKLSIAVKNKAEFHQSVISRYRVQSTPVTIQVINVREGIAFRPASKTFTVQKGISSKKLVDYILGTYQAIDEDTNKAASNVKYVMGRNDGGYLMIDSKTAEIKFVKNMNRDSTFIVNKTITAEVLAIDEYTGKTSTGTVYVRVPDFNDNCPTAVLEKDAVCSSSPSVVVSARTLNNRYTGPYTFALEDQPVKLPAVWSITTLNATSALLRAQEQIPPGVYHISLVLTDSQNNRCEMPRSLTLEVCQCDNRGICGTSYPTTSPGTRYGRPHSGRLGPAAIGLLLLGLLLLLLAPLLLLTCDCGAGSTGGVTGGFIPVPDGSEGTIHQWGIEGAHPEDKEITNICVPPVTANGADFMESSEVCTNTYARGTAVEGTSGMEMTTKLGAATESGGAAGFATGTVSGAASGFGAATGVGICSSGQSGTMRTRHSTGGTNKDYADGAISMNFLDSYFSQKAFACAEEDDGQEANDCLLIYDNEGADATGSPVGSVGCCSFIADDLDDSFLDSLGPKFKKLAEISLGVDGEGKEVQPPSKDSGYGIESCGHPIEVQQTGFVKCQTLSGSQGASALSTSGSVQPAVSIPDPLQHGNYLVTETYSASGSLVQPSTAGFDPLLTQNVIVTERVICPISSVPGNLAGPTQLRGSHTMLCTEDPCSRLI
ALR H2O2 inh: human ALR oxidase inhibition via reduced H2O2 | P55789 | purified ALR, DTT oxidation, H2O2 HRP-luminol luminescence | inhibition, % (test concentration not listed) | 290,000 compounds, 3.8% hits;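 active = mean replicate inhibition above about 79%, with every replicate also reaching it, limit read from the data; inconclusive = only one of the two criteria met; inactive = mean below limit and not every replicate reaching it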
NALP1 yeast inh: inhibitors of NALP1 inflammasome in yeast; S. cerevisiae NALP1/ASC/caspase-1 growth, X-gal OD620, 72 h; inhibition, % at 10 µM; 280,000 compounds, 0.61% hits; in the data active = inhibition mostly above about 24%, no sharp cut-off; inactive = mostly below about 32%
NALP3 yeast inh: NALP3 inhibition in yeast | inhibition, % at 10 µM | Yeast reconstituted NLRP3/ASC/caspase-1, beta-gal luminescence, 24 h | AID 2825 | 330,000 compounds, 0.39% hits;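 active = inhibition of 50% or more; inactive = inhibition below 50%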
Numbers stand for hits. This is a sample that favours compounds with a hit; in the whole collection about 4.6% have one here.

`Cc1cc(=O)n(Nc2ccccc2)c(O)c1C#N` gave DSG3 Ab inh 64.
Screening O=C(CCC(=O)N1CCOCC1)Nc1ccc(Cl)c(Cl)c1 returned PolyA inhibitor inactive, Arr AP2 block inactive, DSG3 Ab inh inactive, ALR H2O2 inh inactive, NALP1 yeast inh inactive and NALP3 yeast inh inactive.
For O=C(NCc1cccnc1)C(=O)NCC1OCCCN1S(=O)(=O)c1cc(F)ccc1F (stereo not given) the results were DSG3 Ab inh inactive.
Screening Cc1ccc(-c2nc(CN3CCN(C(=O)C4CCCO4)CC3)cs2)cc1 (stereo not given) returned PolyA inhibitor inactive, Arr AP2 block inactive, ALR H2O2 inh 99, NALP1 yeast inh inactive and NALP3 yeast inh inactive.
`Cc1nc(-c2cccc(S(=O)(=O)N3CCOCC3)c2)cs1` gave PolyA inhibitor inactive, Arr AP2 block inactive, DSG3 Ab inh inactive, ALR H2O2 inh 99, NALP1 yeast inh inactive and NALP3 yeast inh inactive.
For [O-][N+](=C(c1ccccc1)c1ccccc1)c1ccccc1 the results were Arr AP2 block inactive and DSG3 Ab inh inactive.
For CCOC(=O)c1sc(-c2ccc(Cl)cc2Cl)nc1O the results were PolyA inhibitor inactive, Arr AP2 block inactive, DSG3 Ab inh inactive, ALR H2O2 inh 97, NALP1 yeast inh inactive and NALP3 yeast inh inactive.
Screening O=C(O)CCc1nnc(SCC(=O)Nc2ccc(Cl)c(C(F)(F)F)c2)[nH]c1=O returned PolyA inhibitor inactive, Arr AP2 block inactive, DSG3 Ab inh inactive, ALR H2O2 inh inactive, NALP1 yeast inh inactive and NALP3 yeast inh inactive.
For CC(=O)Nc1cccc(N2CCCC2=O)c1 the results were PolyA inhibitor inactive, Arr AP2 block inactive, DSG3 Ab inh inactive, ALR H2O2 inh 99, NALP1 yeast inh inactive and NALP3 yeast inh inactive.
Screening Cc1ccc(NC(=O)CSCC(=O)Nc2ccccc2N2CCCC2)cc1 returned PolyA inhibitor inactive, Arr AP2 block inactive, DSG3 Ab inh inactive, ALR H2O2 inh 99.0 and NALP3 yeast inh inactive.
Screening Cc1cc(C(=O)NNc2ccc(F)cc2)no1 returned PolyA inhibitor inactive, Arr AP2 block inactive, ALR H2O2 inh 98.8, NALP1 yeast inh inactive and NALP3 yeast inh inactive.
For Cc1ccc(CNc2ncc(-c3ccccc3)n2C)o1 the results were PolyA inhibitor inactive, Arr AP2 block inactive, DSG3 Ab inh inactive, ALR H2O2 inh 98, NALP1 yeast inh inactive and NALP3 yeast inh inactive.
For COc1cccc(NC(=O)CSc2nnc(COc3ccc4c(c3)CCCC4)o2)c1 the results were PolyA inhibitor inactive, Arr AP2 block inactive, DSG3 Ab inh inactive, ALR H2O2 inh inactive, NALP1 yeast inh inactive and NALP3 yeast inh inactive.
`O=C1C=CC(=O)N1N(c1ccccc1)c1ccccc1` gave PolyA inhibitor inactive, Arr AP2 block inactive, DSG3 Ab inh inactive, NALP1 yeast inh 105 and NALP3 yeast inh inactive.
Screening COc1ccc(NS(=O)(=O)c2cccc(C(=O)O)c2)cc1S(=O)(=O)N1CCOCC1 returned Arr AP2 block inactive, DSG3 Ab inh inactive, ALR H2O2 inh inactive and NALP3 yeast inh inactive.
`COc1cccc(CN2CCC(n3nccc3NC(=O)CCOc3ccccc3)CC2)c1` gave PolyA inhibitor inactive, Arr AP2 block inactive, DSG3 Ab inh inactive, ALR H2O2 inh inactive, NALP1 yeast inh inactive and NALP3 yeast inh inactive.
Screening O=C(C1CCCC1)N1CCN=C1SCc1cccc([N+](=O)[O-])c1 returned PolyA inhibitor inactive, Arr AP2 block inactive, DSG3 Ab inh inactive, ALR H2O2 inh 99.2, NALP1 yeast inh inactive and NALP3 yeast inh inactive.
For CCOC(=O)CC(S(=O)(=O)c1ccccc1)S(=O)(=O)c1ccccc1 the results were DSG3 Ab inh inactive.
For CCCC(c1nnnn1CCOC)N(Cc1cc2cc(C)c(C)cc2[nH]c1=O)CC1CCCO1 (stereo not given) the results were PolyA inhibitor inactive, Arr AP2 block inactive, DSG3 Ab inh inactive, ALR H2O2 inh 99, NALP1 yeast inh inactive and NALP3 yeast inh inactive.
`CCc1ccccc1NNC(=O)c1cc(C)on1` gave PolyA inhibitor inactive, Arr AP2 block inactive, ALR H2O2 inh inactive, NALP1 yeast inh inactive and NALP3 yeast inh inactive.

Assay outcomes as filed in PubChem.
